Assay results taken from ChEMBL document CHEMBL1147981, “Small molecule activators of SIRT1 as therapeutics for the treatment of type 2 diabetes” (Nature, 2007).
pEC50: −log10 of the molar value. Activity calls are given as the source filed them. The calls are words filed in the database; no cut-off is given here.

Experiments:
Mus musculus [1] = assay: Reduction of fasting blood glucose in DIO C57BL/6 mouse model at 5 mg/kg, po assessed as glucose level by glucose tolerance test; format: functional
Procedure, shortened: (§1)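 Male C57BL/6 mice, started at nine weeks, fed 60%-fat diet until mean weight ~40 g; 6-10 per group; once-daily oral gavage in 2% HPMC + 0.2% DOSS. Fed glucose at 2, 4, 6, 8, 10 weeks; IPGTT after 5 weeks; ITT after 10 weeks. One-way ANOVA with Dunnett's test vs control, p<0.05.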

Mus musculus [2] = assay: Reduction of glucose levels in DIO C57BL/6 mouse model at 5 mg/kg, po during insulin tolerance test; format: functional, organism-based; design: dose 5 mg/kg; procedure, shortened: as §1
Rattus norvegicus [3] = assay: Increase in glucose infusion rate required to maintain euglycaemia in po dosed Zucker fa/fa rat relative to control; format: functional
Procedure, shortened: (§2)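 Cannulated 10-week-old fa/fa Zucker rats, unrestrained. D-[3-3H]glucose prime 7.5 μCi, then infused at 0.167 μCi/min; basal samples at -10 and 0 min for hepatic glucose production. From 0 min, insulin at 25 mU/kg/min plus variable 50% dextrose infusion; plasma insulin and FFA at 0 and 120 min.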

Mus musculus [4] = assay: Reduction of hyperinsulinemia in DIO C57BL/6 mouse model at 100 mg/kg, po after 4 weeks; format: functional, organism-based; design: dose 100 mg/kg
Mus musculus [5] = assay: Increase in mitochondrial capacity in DIO C57BL/6 mouse model assessed as citrate synthase activity at 100 mg/kg, po after 10 weeks; format: functional; conditions: in the assay text read “after 11 weeks” for “after 10 weeks”
Procedure, shortened: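 Citrate synthase activity in gastrocnemius and epididymal white adipose tissue after 11 weeks of daily oral dosing in high-fat-fed C57BL/6 mice; five mice per group closest to the group's mean fasting glucose were selected.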

[6] = target: T1, NAD-dependent protein deacetylase sirtuin-1 (Homo sapiens) (UniProt Q96EB6); assay: Activation of human SIRT1-G (235-664) construct by mass spectrometry assay relative to control
T1 sequence (whole entry): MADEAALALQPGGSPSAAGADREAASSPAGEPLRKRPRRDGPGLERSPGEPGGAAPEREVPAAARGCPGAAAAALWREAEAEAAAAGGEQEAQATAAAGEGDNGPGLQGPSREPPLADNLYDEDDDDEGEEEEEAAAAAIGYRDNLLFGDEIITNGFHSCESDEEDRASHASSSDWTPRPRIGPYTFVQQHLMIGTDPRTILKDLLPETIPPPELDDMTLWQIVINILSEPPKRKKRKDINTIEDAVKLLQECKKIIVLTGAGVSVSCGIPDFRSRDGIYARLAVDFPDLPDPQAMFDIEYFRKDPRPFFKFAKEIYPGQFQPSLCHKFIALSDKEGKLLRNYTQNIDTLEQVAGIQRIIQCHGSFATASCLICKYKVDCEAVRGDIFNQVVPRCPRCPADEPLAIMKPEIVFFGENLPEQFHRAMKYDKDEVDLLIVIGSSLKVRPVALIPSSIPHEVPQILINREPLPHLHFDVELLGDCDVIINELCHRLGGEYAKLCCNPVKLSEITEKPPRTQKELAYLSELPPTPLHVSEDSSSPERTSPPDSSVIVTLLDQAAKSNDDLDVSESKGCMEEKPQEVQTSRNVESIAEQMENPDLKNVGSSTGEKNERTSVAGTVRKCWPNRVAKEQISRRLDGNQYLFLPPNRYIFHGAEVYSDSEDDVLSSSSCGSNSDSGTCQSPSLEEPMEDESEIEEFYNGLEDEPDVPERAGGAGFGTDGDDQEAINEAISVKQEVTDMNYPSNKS

[7] = Bioavailability in Sprague-Dawley rat administered at 10 mg/kg, iv; format: ADME, organism-based; conditions: in vivo
[8] = target: T1, NAD-dependent protein deacetylase sirtuin-1 (Homo sapiens); assay: Activation of human SIRT1-E (225-664) construct by mass spectrometry assay relative to control
Mus musculus [9] = species: Mus musculus; assay: Reduction of insulin level in chow-fed C57BL/6 mouse; format: functional, organism-based
Rattus norvegicus [10] = species: Rattus norvegicus; assay: Reduction in hepatic gluconeogenesis in Zucker fa/fa rat assessed as glucose response by pyruvate tolerance test relative to control; format: functional, organism-based
Procedure, shortened: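 Day 22 of daily oral dosing in fa/fa Zucker rats: after overnight fast, sodium pyruvate 1 g/kg ip in 0.9% NaCl; tail-vein glucose at 0, 30, 40, 50, 60 and 90 min.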

[11] = Terminal half life in C57BL/6 mouse at 100 mg/kg/day, po; format: ADME, organism-based; design: route oral; conditions: in vivo
Procedure, shortened: (§3)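 Oral gavage in 2% HPMC + 0.2% DOSS (hydrochloride salt) to male C57BL/6 mice, 18-22 g, 3 per dose group per time point; blood taken at 5, 30, 120 and 360 min after dosing after CO2 sacrifice; plasma drug levels measured.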

Mus musculus [12] = assay: Reduction of fasting blood glucose in DIO C57BL/6 mouse model at 100 mg/kg, po assessed as glucose level by glucose tolerance test; format: functional; procedure, shortened: as §1
Rattus norvegicus [13] = assay: Increase in insulin sensitivity in po dosed Zucker fa/fa rat assessed as hepatic glucose production relative to control; format: functional, organism-based; procedure, shortened: as §2
[14] = target: T1, NAD-dependent protein deacetylase sirtuin-1 (Homo sapiens); assay: Activation of human SIRT1-B (172-664) construct by mass spectrometry assay relative to control
[15] = Bioavailability in C57BL/6 mouse at 100 mg/kg/day, po; format: ADME, organism-based; conditions: in vivo
Procedure, shortened: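 Male C57BL/6 mice (18-22 g, 3 per group per time point). Oral dosing by gavage in 2% HPMC + 0.2% DOSS, compared with tail-vein iv dosing in 10% ethanol/40% PEG/50% water.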

Rattus norvegicus [16] = assay: Reduction of blood insulin level in po dosed Zucker fa/fa rat after 3 weeks by glucose tolerance test; format: functional
Procedure, shortened: (§4)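 On day 26 of daily oral dosing, fa/fa Zucker rats fasted 5 h, then gavaged with 1 g/kg dextrose; tail-vein glucose at 0, 15, 30, 60, 90 min; plasma for insulin at 0, 15, 30, 60 min.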

Mus musculus [17] = assay: Reduction of blood glucose level in diabetic Lep ob/ob mouse model at 100 mg/kg, po after 1 week; format: functional, organism-based; design: dose 100 mg/kg
Procedure, shortened: (§5)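 ob/ob mice received at 6 weeks, kept on 60%-fat diet from at least one week before study; ~40-45 g; grouped by body weight and glucose; once-daily oral gavage in 2% HPMC + 0.2% DOSS. One-way ANOVA with Dunnett's test vs control, p<0.05.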

[18] = target: T1, NAD-dependent protein deacetylase sirtuin-1 (Homo sapiens); assay: Activation of human SIRT1-F (230-664) construct by mass spectrometry assay relative to control
Rattus norvegicus [19] = assay: Reduction of blood glucose level in po dosed Zucker fa/fa rat assessed as glucose level after 3 weeks by glucose tolerance test; format: functional; procedure, shortened: as §4
[20] = target: T1, NAD-dependent protein deacetylase sirtuin-1 (Homo sapiens); assay: Activation of human SIRT1-A (156-664) construct by mass spectrometry assay relative to control
[21] = target: T2, NAD-dependent protein deacetylase sirtuin-2 (Homo sapiens, UniProt Q8IXJ6); assay: Activation of SIRT2 by mass spectrometry assay
T2 sequence (Q8IXJ6 whole entry): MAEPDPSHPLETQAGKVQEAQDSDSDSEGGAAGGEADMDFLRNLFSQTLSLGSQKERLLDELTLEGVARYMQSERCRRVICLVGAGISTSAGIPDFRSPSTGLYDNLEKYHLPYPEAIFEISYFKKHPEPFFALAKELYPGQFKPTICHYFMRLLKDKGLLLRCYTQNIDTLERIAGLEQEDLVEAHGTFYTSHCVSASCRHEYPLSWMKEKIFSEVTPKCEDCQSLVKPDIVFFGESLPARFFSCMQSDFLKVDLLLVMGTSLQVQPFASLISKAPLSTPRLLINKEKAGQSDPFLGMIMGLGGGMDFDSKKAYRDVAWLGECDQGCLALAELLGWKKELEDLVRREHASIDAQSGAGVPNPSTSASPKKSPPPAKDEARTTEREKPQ

Rattus norvegicus [22] = assay: Increase in adipose insulin sensitivity in po dosed Zucker fa/fa rat assessed as plasma free fatty acid level relative to control; format: functional; procedure, shortened: as §2
Mus musculus [23] = assay: Effect on body weight in diabetic Lep ob/ob mouse model at 100 mg/kg, po; format: functional, organism-based; design: dose 100 mg/kg; procedure, shortened: as §5
[24] = target: T1, NAD-dependent protein deacetylase sirtuin-1 (Homo sapiens); assay: Activation of human SIRT1 assessed as decrease in Km of enzyme for acetylated peptide substrate by mass spectrometry assay
[25] = target: T1, NAD-dependent protein deacetylase sirtuin-1 (Homo sapiens); assay: Activation of human SIRT1-H (240-664) construct by mass spectrometry assay relative to control
[26] = target: T1, NAD-dependent protein deacetylase sirtuin-1 (Homo sapiens); assay: Activation of human SIRT1 expressed in Escherichia coli BL21 by mass spectrometry assay
[27] = target: T1, NAD-dependent protein deacetylase sirtuin-1 (Homo sapiens); assay: Activation of human SIRT1-C construct by mass spectrometry assay relative to control
[28] = AUC in C57BL/6 mouse at 100 mg/kg/day, po; format: ADME, organism-based; design: route oral; conditions: plasma; procedure, shortened: as §3
Rattus norvegicus [29] = assay: Increase in glucose disposal rate in po dosed Zucker fa/fa rat relative to control; format: functional; procedure, shortened: as §2
Rattus norvegicus [30] = assay: Increase in insulin-induced glucose disposal rate into skeletal muscle in po dosed Zucker fa/fa rat relative to control; format: functional
[31] = Terminal half life in Sprague-Dawley rat at 100 mg/kg/day, po; format: ADME, organism-based; design: route oral; conditions: in vivo
[32] = target: T3, NAD-dependent protein deacetylase sirtuin-3, mitochondrial (Homo sapiens, UniProt Q9NTG7); assay: Activation of SIRT3 by mass spectrometry assay
T3 sequence (Q9NTG7 whole entry): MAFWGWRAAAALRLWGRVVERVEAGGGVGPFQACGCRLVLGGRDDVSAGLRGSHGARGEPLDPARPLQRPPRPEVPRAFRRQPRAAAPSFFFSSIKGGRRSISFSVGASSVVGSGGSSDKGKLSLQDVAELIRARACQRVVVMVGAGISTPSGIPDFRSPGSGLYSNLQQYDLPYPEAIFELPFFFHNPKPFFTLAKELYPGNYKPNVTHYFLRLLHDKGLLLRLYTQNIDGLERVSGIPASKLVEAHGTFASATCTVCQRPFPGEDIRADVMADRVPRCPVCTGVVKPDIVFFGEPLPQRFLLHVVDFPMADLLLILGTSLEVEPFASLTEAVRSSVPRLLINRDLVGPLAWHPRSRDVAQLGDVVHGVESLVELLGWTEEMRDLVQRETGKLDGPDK

[33] = target: T1, NAD-dependent protein deacetylase sirtuin-1 (Homo sapiens); assay: Activation of SIRT1 in human U2OS cells assessed as decrease in p53 deacetylation level at 0.10 uM; format: cell-based
Procedure, shortened: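 U-2 OS cells seeded 1.5 × 10⁴/well; compounds in DMSO added after 24 h, then doxorubicin 1 μg/ml final to induce p53. Fixed, permeabilized, immunostained for Ac-Lys382-p53 and beta-tubulin, infrared scan; background-corrected acetyl signal normalized to tubulin, then to vehicle as % acetylated p53. Replicate plates co-treated with a SIRT1-specific inhibitor.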

[34] = target: T1, NAD-dependent protein deacetylase sirtuin-1 (Homo sapiens); assay: Activation of human SIRT1-D (219-664) construct by mass spectrometry assay relative to control
[35] = AUC in Sprague-Dawley rat at 100 mg/kg/day, po; format: ADME, organism-based; design: route oral; conditions: plasma
Mus musculus [36] = assay: Reduction of glucose levels in DIO C57BL/6 mouse model at 100 mg/kg, po during insulin tolerance test; format: functional, organism-based; design: dose 100 mg/kg; procedure, shortened: as §1

## CN(CCOc1ccc(CC2SC(=O)NC2=O)cc1)c1ccccn1 (stereo unspecified) [ROSIGLITAZONE]
Mus musculus [1]
  Activity: 496 mg/h/dL
Mus musculus [2]
  Activity: Active

## O=C(Nc1ccccc1-c1cn2c(CN3CCNCC3)csc2n1)c1cnc2ccccc2n1
Rattus norvegicus [3]
  Activity: 35%
Mus musculus [4]
  Activity: Active
Mus musculus [5]
  Activity: 15%
[6]
  Activity: 1.9
[7]
  bioavailability: 25%
[8]
  Activity: 1.6
Mus musculus [9]
  Activity: inactive
Rattus norvegicus [10]
  Activity: Active
[11]
  half-life: 5 h
Mus musculus [12]
  Activity: 462 mg/h/dL
Rattus norvegicus [13]
  Activity: Active
[14]
  Activity: 5.8
[15]
  bioavailability: 50%
Rattus norvegicus [16]
  Activity: 25 ng/min/dL
Mus musculus [17]
  Activity: Active
[18]
  Activity: 1.5
Rattus norvegicus [19]
  Activity: 2490 mg/min/dL
[20]
  Activity: 5.9
[21]
  pEC50: 4.43
Rattus norvegicus [22]
  Activity: 40%
Mus musculus [23]
  Activity: inactive
[24]
  Activity: Active
[25]
  Activity: 2
[26]
  Activity: 781%
[27]
  Activity: 5.6
[28]
  AUC: 7890 ng·h/mL
Rattus norvegicus [29]
  Activity: 20%
Rattus norvegicus [30]
  Activity: 55%
[31]
  half-life: 8.4 h
[32]
  pEC50: < 3.52
[33]
  Activity: Active
[34]
  Activity: 1.3
[35]
  AUC: 3710 ng·h/mL
Mus musculus [36]
  Activity: Active
